From ChEMBL document CHEMBL2010713, “Structure-activity relationship of a new series of reversible dual monoacylglycerol lipase/fatty acid amide hydrolase inhibitors” (J Med Chem, 2012) come the findings set out here.

Test [1] deals with T1, Fatty-acid amide hydrolase 1 (Rattus norvegicus) (UniProt P97612).
T1 sequence (whole entry): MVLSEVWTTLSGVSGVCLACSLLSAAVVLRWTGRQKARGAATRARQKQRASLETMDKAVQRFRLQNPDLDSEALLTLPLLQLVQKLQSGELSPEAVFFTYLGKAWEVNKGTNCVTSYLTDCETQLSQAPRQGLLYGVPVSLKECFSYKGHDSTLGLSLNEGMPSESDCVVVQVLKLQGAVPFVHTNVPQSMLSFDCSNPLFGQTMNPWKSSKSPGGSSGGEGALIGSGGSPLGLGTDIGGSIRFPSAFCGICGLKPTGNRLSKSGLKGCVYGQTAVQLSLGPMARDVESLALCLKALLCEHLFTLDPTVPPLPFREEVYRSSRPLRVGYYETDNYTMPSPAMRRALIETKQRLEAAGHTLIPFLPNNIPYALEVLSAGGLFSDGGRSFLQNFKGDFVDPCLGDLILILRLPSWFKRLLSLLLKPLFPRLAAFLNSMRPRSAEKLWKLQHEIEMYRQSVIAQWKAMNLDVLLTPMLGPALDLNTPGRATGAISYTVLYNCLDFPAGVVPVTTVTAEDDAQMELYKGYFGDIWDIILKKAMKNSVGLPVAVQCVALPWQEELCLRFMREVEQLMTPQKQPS
The experiment in a line: Inhibition of rat brain membrane FAAH assessed as [3H]-anandamide hydrolysis at 100 uM after 10 mins by liquid scintillation spectroscopy. In short, it runs like this:
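Membrane fraction of rat cerebella (100000g pellet resuspended in 50 mM sodium phosphate pH 8.0), diluted in 10 mM Tris-HCl, 1 mM EDTA, pH 7.2, for initial-rate conditions. [3H]-anandamide, ethanolamine-labelled, final 0.5 μM, with fatty acid-free BSA. Aqueous-phase tritium measured by liquid scintillation; blanks lacked enzyme; activity as percent of solvent-carrier control. Highest concentration 100 μM; 3–10 independent experiments.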

Test [2] concerns the target T2, Monoglyceride lipase (Homo sapiens, UniProt Q99685).
T2 sequence (Q99685 whole entry): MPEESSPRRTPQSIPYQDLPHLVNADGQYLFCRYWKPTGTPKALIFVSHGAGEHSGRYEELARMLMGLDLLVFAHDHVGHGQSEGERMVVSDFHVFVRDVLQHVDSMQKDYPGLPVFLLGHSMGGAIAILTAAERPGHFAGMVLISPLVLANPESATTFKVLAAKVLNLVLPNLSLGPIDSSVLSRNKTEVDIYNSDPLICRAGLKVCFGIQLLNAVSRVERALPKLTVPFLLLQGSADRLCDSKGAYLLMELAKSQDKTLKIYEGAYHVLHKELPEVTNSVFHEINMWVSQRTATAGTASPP
In words: Inhibition of human recombinant his-tagged MAGL expressed in Escherichia coli assessed as hydrolysis of 4-nitrophenyl acetate after 20 mins by microplate reader.

Test [3] deals with T3, Monoglyceride lipase (Homo sapiens) (UniProt Q99685).
T3 sequence (whole entry): T2 sequence (Q99685 whole entry)
The experiment in a line: Inhibition of human recombinant his-tagged MAGL expressed in Escherichia coli assessed as hydrolysis of 4-nitrophenyl acetate at 10 uM after 20 mins by microplate reader.

In test [4] the target is T4, Monoglyceride lipase (Rattus norvegicus) (UniProt Q8R431).
T4 sequence (whole entry): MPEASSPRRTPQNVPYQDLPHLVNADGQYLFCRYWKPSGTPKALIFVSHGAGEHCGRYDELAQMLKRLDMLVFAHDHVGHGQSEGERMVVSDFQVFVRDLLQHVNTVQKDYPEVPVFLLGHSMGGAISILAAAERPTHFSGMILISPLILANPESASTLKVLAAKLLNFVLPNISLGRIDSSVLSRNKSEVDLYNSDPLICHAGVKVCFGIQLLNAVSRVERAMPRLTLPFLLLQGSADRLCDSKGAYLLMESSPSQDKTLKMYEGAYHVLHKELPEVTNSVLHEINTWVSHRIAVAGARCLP
In words: Inhibition of rat brain cytosolic MAGL assessed as [3H]-2-arachidonoyl glycerol hydrolysis at 100 uM after 10 mins by liquid scintillation spectroscopy.

The target of test [5] is T4, Monoglyceride lipase (Rattus norvegicus). The experiment in a line: Irreversible inhibition of rat brain cytosolic MAGL assessed as [3H]-2-arachidonoyl glycerol hydrolysis at 3 uM preincubated for 60 mins measured after dilution by liquid scintillation.
Test [6] has the same target. The experiment in a line: Irreversible inhibition of rat brain cytosolic MAGL assessed as […] at 3 to 10 uM preincubated for 60 mins by liquid scintillation.
Test [7] shares this target. In words: Irreversible inhibition of rat brain cytosolic MAGL assessed as [3H]-anandamide hydrolysis at 3 uM preincubated for 60 mins followed by […] compound treated after dilution by liquid scintillation.
For test [8] the target is unchanged. In words: Irreversible inhibition of rat brain cytosolic MAGL assessed as […] at 0.1 to 1 uM preincubated for 60 mins by liquid scintillation.
For test [9] the target is unchanged. In words: Irreversible inhibition of rat brain cytosolic MAGL assessed as [3H]-anandamide hydrolysis at 3 uM preincubated for 60 mins measured after dilution by liquid scintillation.
Test [10] shares this target. In words: Irreversible inhibition of rat brain cytosolic MAGL assessed as [3H]-2-arachidonoyl glycerol hydrolysis at 3 uM preincubated for 60 mins followed by […] compound treated after dilution by liquid scintillation.
Test [11] addresses T2, Monoglyceride lipase. In words: Non-competitive inhibition of human recombinant MAGL assessed as 7-hydroxycoumarin level using umbelliferyl arachidonate as substrate by luminescence spectrophotometer.
The target in test [12] is Monoglyceride lipase (Rattus norvegicus) (UniProt Q8R431). In words: Inhibition of rat brain cytosolic MAGL assessed as [3H]-2-oleoylglycerol hydrolysis after 10 mins by liquid scintillation spectroscopy.
Test [13] shares this target. The experiment in a line: Inhibition of rat brain cytosolic MAGL assessed as [3H]-2-oleoylglycerol hydrolysis at 100 uM after 10 mins by liquid scintillation spectroscopy. To be noted: Cytosol.
Test [14] concerns the target Fatty-acid amide hydrolase 1 (Rattus norvegicus) (UniProt P97612). In words: Inhibition of rat brain membrane FAAH assessed as [3H]-anandamide hydrolysis after 10 mins by liquid scintillation spectroscopy.
In test [15] the target is T4, Monoglyceride lipase (Rattus norvegicus). In words: Irreversible inhibition of rat brain cytosolic MAGL assessed as [3H]-2-arachidonoyl glycerol hydrolysis at 0.1 uM preincubated for 60 mins by liquid scintillation.
Test [16] has the same target. As to conditions: 10 uM.
Test [17] concerns the target T3, Monoglyceride lipase (Homo sapiens).
Test [18] has as its target T4, Monoglyceride lipase (Rattus norvegicus). As to conditions: 10 uM. This is another data set of the same source.
Test [19] has the same target. To be noted: 10 uM. The source holds these as a separate data set.
Test [20] has the same target. As to conditions: 10 uM. The source holds these as a separate data set.

Calls of active or inactive are those of the source. The rule behind the calls is not given here. A value given as a limit tells only on which side of the number the result lay.

For `O=C(CCCCCc1ccc(-c2ccccc2)cc1)OC[C@H]1CO1`, the Imax in [1] came to 91%. Further, the IC50 (as a rule, the concentration that inhibits the measured activity by half) on Monoglyceride lipase [2] was over 10 µM. Also, in test [3], the inhibition – broadly, the drop in the measured response relative to a control, in per cent – worked out at 33%.

With `O=C(CCCCCc1ccc(-c2ccccc2)cc1)OC[C@@H]1CO1`, the Imax in [1] was 92%; in [4] it was over 95%. Also, the IC50 on Monoglyceride lipase [2] was over 10 µM. In addition, the inhibition in test [3] was found to be 45%.

For `O=C(Cc1ccc(Cc2ccccc2)cc1)OC[C@H]1CO1`, the inhibition result in [5], in test [6], in [7], in [8], in test [9] and in [10] was “inactive” throughout. At Monoglyceride lipase [2], the IC50 came to 2.4 µM. Moreover, the Ki (commonly the equilibrium dissociation constant of an inhibitor or competing ligand from its target) at Monoglyceride lipase [11] stood at 40 µM.

On to `O=C(CCCCCc1ccc(-c2ccccc2)cc1)OC(CO)CO`, for which the IC50 at Monoglyceride lipase [2] came out at 7.5 µM.

Consider `O=C(Cc1ccc(Cc2ccccc2)cc1)OC(CO)CO`, for which the IC50 in [12] was over 100 µM; in test [14], 0.7 µM. The inhibition was 49% in test [13] and under 10% in [3].

For `CCCCC/C=C\C/C=C\C/C=C\C/C=C\CCCC(=O)OCC1CCCCO1` (stereo not given), the IC50 in [12] is 5.6 µM.

For `O=C(Cc1ccc(Cc2ccccc2)cc1)OC[C@@H]1CO1`, the inhibition in [3] is under 10%.

Regarding `O=C(Oc1ccc([N+](=O)[O-])cc1)N1CCC(C(O)(c2ccc3c(c2)OCO3)c2ccc3c(c2)OCO3)CC1`, the inhibition entry in [15] is “Active”.

For `O=C(/C=C/c1ccc(-c2ccccc2)cc1)OCC1CO1` (racemic), the half-inhibitory concentration (IC50) on Monoglyceride lipase [2] is 5.1 µM. The Imax in test [4] came out at 73%.

For `O=C(CCc1ccc(-c2ccccc2)cc1)OCC1CO1` (racemic), the IC50 at Monoglyceride lipase [2] is over 10 µM. Further, in test [3], the inhibition is 22%.

On to `O=C(CCCc1ccc(-c2ccccc2)cc1)OCC1CO1` (racemic), for which the IC50 on Monoglyceride lipase [2] was determined as 1.8 µM. Further, the Imax in [3] came out at 86%.

As to `O=C(CCCCc1ccc(-c2ccccc2)cc1)OCC1CO1` (racemic), the Imax in test [1] was 87%. Further, the IC50 at Monoglyceride lipase [2] was 6.6 µM; in [12] it was 2.6 µM; in test [14], 4.6 µM.

For the molecule `O=C(CCCCCc1ccc(-c2ccccc2)cc1)OCC1CO1` (racemic), the inhibition result in test [16], in test [18], in test [19] and in [20] was “Active” throughout. In addition, the Imax in test [1] worked out at 89%. Further, the inhibition entry in [6] and in test [8] was “inactive” each time. The IC50 at Monoglyceride lipase [2] was 4.1 µM. In addition, in [17], the Kic is 8 µM.

For `O=C(CCCCCCc1ccc(-c2ccccc2)cc1)OCC1CO1` (racemic), at Monoglyceride lipase [2], the IC50 is over 10 µM. Moreover, the inhibition in test [3] was determined as 11%.

Consider `O=C(Cc1ccc(-c2ccccc2)cc1)OCC1CCCCO1` (racemic), for which, at Monoglyceride lipase [2], the IC50 is over 10 µM. In test [3], the inhibition was determined as 21%.

Turning to `O=C(CCc1ccc(-c2ccccc2)cc1)OCC1CCCCO1` (racemic), the IC50 on Monoglyceride lipase [2] was 1.6 µM. Moreover, the Imax in test [3] was determined as 67%.

In the case of `O=C(CCCc1ccc(-c2ccccc2)cc1)OCC1CCCCO1` (racemic), the IC50 at Monoglyceride lipase [2] is over 10 µM. For the same molecule, the inhibition in test [3] was 34%.

`O=C(CCCCc1ccc(-c2ccccc2)cc1)OCC1CCCCO1` (racemic): the IC50 on Monoglyceride lipase [2] was 12 µM.

For `O=C(CCCCCc1ccc(-c2ccccc2)cc1)OCC1CCCCO1` (racemic), at Monoglyceride lipase [2], the IC50 was over 10 µM. For the same molecule, in test [3], the inhibition is 33%.

`O=C(CCCCCCc1ccc(-c2ccccc2)cc1)OCC1CCCCO1` (racemic): the IC50 at Monoglyceride lipase [2] is over 10 µM. Also, the Imax in test [4] came to 83%. Besides, in test [3], the inhibition came out at 37%.

In the case of `O=C(/C=C/c1ccc(-c2ccccc2)cc1)OCC1CCCCO1` (racemic), the 50% inhibitory concentration (IC50) on Monoglyceride lipase [2] turned out to be 0.76 µM. For the same molecule, in test [4], the inhibition amounted to 37%. Moreover, in test [3], the Imax was 90%.

For the molecule `O=C(C/C=C/c1ccc(-c2ccccc2)cc1)OCC1CCCCO1` (racemic), the IC50 at Monoglyceride lipase [2] was over 10 µM. In addition, the inhibition in [3] came to 12%.

Turning to `O=C(/C=C/Cc1ccc(-c2ccccc2)cc1)OCC1CCCCO1` (racemic), on Monoglyceride lipase [2], the IC50 was over 10 µM. In test [3], the inhibition amounted to 49%.

Consider `O=C(Cc1ccc(Cc2ccccc2)cc1)OCC1CO1` (racemic), for which, at Monoglyceride lipase [2], the IC50 was 16 µM.

As for `O=C(CCCc1ccc(Cc2ccccc2)cc1)OCC1CO1` (racemic), at Monoglyceride lipase [2], the IC50 is over 10 µM. Besides, the inhibition in [3] is 29%.

For `O=C(Cc1ccc(Cc2ccccc2)cc1)OCC1CCCCO1` (racemic), the figures for the IC50 in test [12] and in test [14] were over 100 µM and 6.8 µM, respectively. Further, the Imax in test [4] amounted to 96%. For the same molecule, the inhibition in test [13] was 25%; in test [3], under 10%.

On to `O=C(CCCc1ccc(Cc2ccccc2)cc1)OCC1CCCCO1` (racemic), for which the IC50 at Monoglyceride lipase [2] is over 10 µM. Also, in test [4], the Imax was determined as 72%. In addition, the inhibition in test [3] turned out to be 14%.

Take `O=C(CCc1ccc(Cc2ccccc2)cc1)OCC1CCCCO1` (racemic): in test [3], the inhibition was under 10%.

For `O=C(CCc1ccc(Cc2ccccc2)cc1)OCC1CO1` (racemic), the Imax in [1] was found to be 72%. In test [3], the inhibition was under 10%.

With `O=C(Cc1ccc(-c2ccccc2)cc1)OCC1CO1` (racemic), the inhibition in test [3] was under 10%.

Regarding `O=C(OCC1CCCCO1)c1ccc(CCc2ccccc2)cc1` (racemic), in test [3], the inhibition was under 10%.

Consider `O=C(OCC1CO1)c1ccc(CCc2ccccc2)cc1` (racemic), for which, in [3], the inhibition was under 10%.
